Published values pooled from the literature.
Each line is one published result; the experiments were not run side by side.
MTNR1A: Melatonin receptor type 1A (MTNR1A, Homo sapiens, UniProt P48039)
Tmem97: Sigma intracellular receptor 2 (Tmem97, Rattus norvegicus, UniProt Q5U3Y7)
HTR2C: 5-hydroxytryptamine receptor 2C (HTR2C, Homo sapiens, UniProt P28335)
FLT3: Receptor-type tyrosine-protein kinase FLT3 (FLT3, Homo sapiens, UniProt P36888)
F2 trypsin-like site: Prothrombin, trypsin-like site (F2, Bos taurus, UniProt P00735)
CYP51: Sterol 14-alpha demethylase (CYP51, Trypanosoma cruzi, UniProt Q7Z1V1)

| Compound | target | assay | conditions | quantity | value |
| --- | --- | --- | --- | --- | --- |
| COc1cccc2c1CCN(C(=O)c1cc(=O)n(C)cc1Br)C2 | MTNR1A | cAMP, agonist, luciferase |  | EC50 | 96.3 nM |
| COc1ccc2c(Oc3ccc4c(C(=O)Nc5ccccc5N)cccc4c3)ccnc2c1 | Mitogen-activated protein kinase 11 (MAPK11, Homo sapiens, UniProt Q15759) | enzyme activity, inhibitor |  | IC50 | > 500 nM |
| COc1cccc2c1CCN(C(=O)c1c[nH]nc1-c1ccc(Cl)s1)C2 | MTNR1A | cAMP, agonist, luciferase |  | EC50 | 76.3 nM |
| O=C(NCCN1CCCCC1)c1cc(Br)ccc1OCCF | Tmem97 | ligand displacement, radioligand | cell membranes | Ki | 10.2 nM |
| C[C@@H]1Cc2ccccc2N1C(=O)NCCCCN(C)[C@@H]1Cc2cccc3[nH]c(=O)n(c23)C1 | HTR2C | ligand displacement, radioligand |  | Ki | > 10000 nM |
| CC(C)c1nc2cc(OCCCCN3CCN(c4cccc5c4OCCO5)CC3)ccc2s1 | HTR2C | cell-free assay, radioligand |  | Ki | 92 nM |
| CC(C)(C)Nc1ccnc(Nc2cccc(-c3cccnc3)c2)n1 | FLT3 | enzyme activity, inhibitor |  | IC50 | 13 nM |
| NC(=S)N/N=C1\C(=O)Nc2ccccc21 | Tmem97 | ligand displacement, radioligand | cell membranes | Ki | > 10000 nM |
| CC(C)(C)[C@H](NC(=O)[C@H](CCONC(=N)N)NC(=O)Cc1ccc(CNC(=N)N)cc1)C(=O)N[C@@H](CCCCN)C(=O)NCc1ccc(C(=N)N)cc1 | F2 trypsin-like site | enzyme activity, inhibitor | pH 8 | Ki | 61000 nM |
| CC(C)Nc1ccnc(Nc2cccc(C(C)(C)C)c2)n1 | FLT3 | enzyme activity, inhibitor |  | IC50 | 17200 nM |
| Cc1cc2nc3c(=O)[nH]c(=O)nc-3n(C[C@H](O)[C@H](O)[C@H](O)COP(=O)(O)OP(=O)(O)OC[C@H]3O[C@@H](n4cnc5c(N)ncnc54)[C@H](O)[C@@H]3O)c2cc1C | DNA topoisomerase 2-alpha (TOP2A, Homo sapiens, UniProt P11388) | binding | lysate | Kd | 141 nM |
| COc1ccc2ncn(CCNC(C)=O)c2c1 | MTNR1A | GTPγS binding, agonist, radiometric | cell membranes | EC50 | 2190 nM |
| c1cc(Nc2nccc(NC3CCCCC3)n2)cc(-c2cc[nH]n2)c1 | FLT3 | enzyme activity, inhibitor |  | IC50 | 96 nM |
| COc1ccc(CNc2cccnc2)cc1Br | MTNR1A | cAMP, agonist, luciferase |  | EC50 | 49 nM |
| O=C(O[C@H](Cn1ccnc1)c1ccccc1)c1ccc(-c2ccccc2)cc1 | CYP51 | binding |  | Kd | 46 nM |
| O=C(NCCc1cccc2ccccc12)C1CCC1 | MTNR1A | β-arrestin recruitment, agonist |  | EC50 | 288 nM |
| COc1ccc(-c2nsc(NC(=O)[C@@H]3C[C@H]3C)c2C)cc1 | Metabotropic glutamate receptor 1 (Grm1, Rattus norvegicus, UniProt P23385) | ligand displacement, radioligand |  | Ki | 0.6 nM |
| CC(C)(C)[C@H](NC(=O)[C@H](CCCNC(=N)N)NC(=O)Cc1ccc(CNC(=N)N)cc1)C(=O)N[C@@H](CCCNC(=N)N)C(=O)NCc1ccc(C(=N)N)cc1 | F2 trypsin-like site | enzyme activity, inhibitor | pH 8 | Ki | 20000 nM |
| c1cncc(-c2cccc(Nc3nccc(NC4CCCC4)n3)c2)c1 | FLT3 | enzyme activity, inhibitor |  | IC50 | 13 nM |
| O=C(NCCCn1ccnc1)O[C@@H](Cn1ccnc1)c1ccc(F)cc1 | CYP51 | binding |  | Kd | 87 nM |
| c1cncc(-c2cccc(Nc3nccc(NC4CCNCC4)n3)c2)c1 | FLT3 | enzyme activity, inhibitor |  | IC50 | 8 nM |
| CC(C)c1ccc(NC(=O)O[C@H](Cn2ccnc2)c2ccc(F)cc2)cc1 | CYP51 | binding |  | Kd | 32 nM |

| Compound | target | assay | conditions | quantity | value |
| --- | --- | --- | --- | --- | --- |
| COc1ccc2[nH]cc(CCNC(C)=O)c2c1I | MTNR1A | β-arrestin recruitment, agonist |  | EC50 | 52.5 nM |
| O=C(Nc1ccc(Sc2ccc([N+](=O)[O-])cc2)cc1)O[C@H](Cn1ccnc1)c1ccc(Cl)cc1 | CYP51 | binding |  | Kd | 162 nM |
| c1ccc(-c2ccc(Nc3nccc(NC4CCCCC4)n3)cc2)nc1 | FLT3 | enzyme activity, inhibitor |  | IC50 | 1880 nM |
| Fc1ccc(CNc2cccc(-c3nnc[nH]3)c2)c(F)c1 | MTNR1A | cAMP, agonist, luciferase |  | EC50 | 245 nM |
| CC(C)(C)[C@H](NC(=O)[C@H](CCCNC(=N)N)NC(=O)Cc1ccc(CNC(=N)N)cc1)C(=O)N[C@@H](CCONC(=N)N)C(=O)NCc1ccc(C(=N)N)cc1 | F2 trypsin-like site | enzyme activity, inhibitor | pH 8 | Ki | 9600 nM |
| Cc1cnc(-c2ccc(-c3ccc(NC(=O)Nc4c(F)cc(F)cc4F)cc3F)c3c2C(=O)NC3)[nH]1 | Aurora kinase A (AURKA, Homo sapiens, UniProt O14965) | binding, competition with immobilised ligand |  | Kd | 2.9 nM |
| Cc1cc(Nc2cc3ncccc3c(N[C@@H]3C[C@H]4CC[C@@H](C3)N4CCC#N)n2)n[nH]1 | Ephrin type-B receptor 6 (EPHB6, Homo sapiens, UniProt O15197) | binding, competition with immobilised ligand |  | Kd | 2000 nM |
| CCC(=O)NC1Cc2ccccc2C(c2ccccc2)C1 (stereo not shown) | MTNR1A | β-arrestin recruitment, agonist |  | EC50 | 759 nM |
| COC(=O)c1cccc(-c2cccc(Nc3nccc(NC4CCCCC4)n3)c2)c1 | FLT3 | enzyme activity, inhibitor |  | IC50 | 13300 nM |
| Cn1cc(C[C@@H](N)C(=O)O)c2ccccc21 | Dihydrofolate reductase (DHFR, Homo sapiens, UniProt P00374) | enzyme activity, inhibitor | pH 7 | Ki | 810000 nM |
| CC(C)Nc1ccnc(Nc2ccc(C(N)=O)cc2)n1 | FLT3 | enzyme activity, inhibitor |  | IC50 | 213 nM |
| Clc1ccc(CNc2cccc(-c3nnc[nH]3)c2)cc1Cl | MTNR1A | cAMP, agonist, luciferase |  | EC50 | 229 nM |
| COc1cc2c(CCNC(C)=O)c[nH]c2cc1I | MTNR1A | cAMP, agonist, TR-FRET |  | EC50 | 6.61 nM |
| COC(=O)c1nccc(N(C)CC2CCCCC2O)n1 (stereo not shown) | MTNR1A | cAMP, agonist, luciferase |  | EC50 | 1860 nM |
| CCc1ccc2scc(CCNC(C)=O)c2c1 | MTNR1A | cAMP, agonist, TR-FRET |  | EC50 | 39.8 nM |
| COc1ccc2c(ccn2CCCCN2Cc3cc(OC)c(OC)cc3C2)c1 | Tmem97 | ligand displacement, radioligand | cell membranes | Ki | 8.91 nM |
| CCOc1ccc(CNc2cccnc2)cc1 | MTNR1A | cAMP, agonist, luciferase |  | EC50 | 63.5 nM |
| COCC(CNC(C)=O)c1cccc2ccc(OC)cc12 (stereo not shown) | MTNR1A | β-arrestin recruitment, agonist |  | EC50 | 3.09 nM |
| COc1ccc2ccn(CCCCN3CCc4cc(OC)c(OC)cc4C3)c2c1 | Tmem97 | ligand displacement, radioligand | cell membranes | Ki | 8.68 nM |
| CCc1nnc(SCc2cc(C(=O)OC)cs2)[nH]1 | MTNR1A | cAMP, agonist, luciferase |  | EC50 | 17.8 nM |
| Cc1ccc(C(=O)Nc2ccc(Oc3cc4cnn(C)c4cc3-c3cn[nH]c3)c(F)c2)c(=O)n1-c1ccc(F)cc1 | FLT3 | enzyme activity, inhibitor, radiometric |  | IC50 | 31 nM |
